Measurements from ChEMBL document CHEMBL5390224, “Design, synthesis, and biological evaluation of a novel series of 1,2,4-oxadiazole inhibitors of SLACK potassium channels: Identification of in vitro tool VU0935685” (Bioorg Med Chem, 2023).
Active and inactive are the calls of the source. No cut-off for these calls is given here.

Key:
Assay type in all cases: cell-based
HEK293 [1] = experiment: Inhibition of wild-type human SLACK expressed in HEK293 cells by thallium flux assay
Method in brief: (§1)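 Stable monoclonal HEK293 lines (WT or A934T SLACK) plated 20,000 cells/well; loaded 1 h at room temperature with Thallo-AM dye, 1.25 mM probenecid, masking dye, 0.3% Pluronic F-127 in buffer with 2.7 mM RbCl, pH 7.3. Compound preincubated 120 s, then Tl2SO4 stimulus (2.5 mM); fluorescence read 120 s. Concentration–response 1.5 nM–30 μM in half-log steps, ≥3 replicate wells.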

HEK293 [2] = experiment: Inhibition of wild-type human SLACK expressed in HEK293 cells assessed as efficacy at 30 uM by thallium flux assay relative to control; method in brief: as §1
HEK293 [3] = experiment: Activation of wild-type human SLACK expressed in HEK293 cells assessed as efficacy at 30 uM by thallium flux assay relative to control

CCOc1ccccc1S(=O)(=O)N1CC(c2cc(-c3ccc(F)cc3)no2)C1 was tested. Which inhibition (HEK293 [1]) did it give?
Its inhibition is “inactive”.

What about the Efficacy (HEK293 [2]) of the same compound?
Its Efficacy is “inactive”.

For CCOc1ccccc1S(=O)(=O)N1CC(c2nc(-c3ccc(Cl)cc3)no2)C1, which Efficacy (HEK293 [2]) is on record?
The Efficacy was 94%.

Which results are given for CCOc1ccccc1S(=O)(=O)N1CC(c2nc(-c3ccc(F)cn3)no2)C1?
inhibition (HEK293 [1]): inactive; Efficacy (HEK293 [2]): inactive

With O=S(=O)(c1cccc(Cl)c1)N1CC(c2nc(-c3ccsc3)no2)C1 as the compound, how does the inhibition (HEK293 [1]) read?
The inhibition was “inactive”.

What about the Efficacy (HEK293 [2]) of the same compound?
Its Efficacy is “inactive”.

O=S(=O)(c1ccccc1OCC1CCC1)N1CC(c2nc(-c3ccc(F)cc3)no2)C1 was tested. Which Efficacy (HEK293 [2]) did it give?
The Efficacy was 88%.

For CCOc1ccccc1S(=O)(=O)N1CC(c2nc(-c3cccc(C(F)(F)F)c3)no2)C1, which Efficacy (HEK293 [2]) is on record?
The Efficacy was 48%.

Which results are given for CCOc1ccccc1S(=O)(=O)N1CC(c2nc(-c3ncccn3)no2)C1?
inhibition (HEK293 [1]): inactive; Efficacy (HEK293 [2]): inactive

Which inhibition (HEK293 [1]) does the source give for CCOc1ccccc1S(=O)(=O)N1CC(c2nc(-c3ccccn3)no2)C1 here?
The inhibition was “inactive”.

What about the Efficacy (HEK293 [2]) of the same compound?
The Efficacy was “inactive”.

O=S(=O)(c1ccccc1C(F)(F)F)N1CC(c2nc(-c3ccsc3)no2)C1 was tested. Which Efficacy (HEK293 [3]) did it give?
Its Efficacy is 36%.

Which Efficacy (HEK293 [3]) does the source give for CCOc1ccccc1C(C)N1CC(c2nc(-c3ccsc3)no2)C1 (stereo not given) here?
Its Efficacy is under 10%.

How did the Efficacy (HEK293 [2]) turn out when O=S(=O)(c1ccccc1OCC1CC1)N1CC(c2nc(-c3ccc(F)cc3)no2)C1 was run?
Its Efficacy is 95%.

Which Efficacy (HEK293 [3]) does the source give for O=S(=O)(c1cccc2ccoc12)N1CC(c2nc(-c3ccc(F)cc3)no2)C1 here?
Its Efficacy is 37%.

With CCOc1ncccc1S(=O)(=O)N1CC(c2nc(-c3ccc(F)cc3)no2)C1 as the compound, how does the Efficacy (HEK293 [2]) read?
Its Efficacy is 46%.

With CCOc1ccccc1S(=O)(=O)N1CC(c2nc(-c3cccnc3)no2)C1 as the compound, how does the inhibition (HEK293 [1]) read?
Its inhibition is “inactive”.

And the Efficacy (HEK293 [2])?
The Efficacy was “inactive”.

What does the source list for CCOc1ccccc1S(=O)(=O)N1CC(c2nc(-c3ccncc3)no2)C1?
inhibition (HEK293 [1]): inactive; Efficacy (HEK293 [2]): inactive

Which results are given for CCOc1ccccc1S(=O)(=O)N1CC(c2cc(-c3ccc(F)cc3)on2)C1?
inhibition (HEK293 [1]): inactive; Efficacy (HEK293 [2]): inactive

How did the Efficacy (HEK293 [3]) turn out when Cc1cccc(S(=O)(=O)N2CC(c3nc(-c4ccsc4)no3)C2)c1 was run?
The Efficacy was under 10%.

For CCOc1ccccc1S(=O)(=O)N1CC(c2nnc(-c3ccc(F)cc3)o2)C1, which Efficacy (HEK293 [3]) is on record?
Its Efficacy is under 10%.

For CCOc1ccccc1S(=O)(=O)C1CN(c2nc(-c3ccc(F)cc3)no2)C1, which Efficacy (HEK293 [2]) is on record?
The Efficacy was 24%.

How did the Efficacy (HEK293 [3]) turn out when CCOc1ccccc1S(=O)(=O)N1CC(c2nc(-c3ccc(F)cc3)c[nH]2)C1 was run?
The Efficacy was 34%.

Which Efficacy (HEK293 [3]; filed as activator) does the source give for CCOc1ccccc1S(=O)(=O)N1CC(c2nc(-c3ccccc3C(F)(F)F)no2)C1 here?
Its Efficacy is 66%.

How did the Efficacy (HEK293 [2]) turn out when CCOc1ccccc1S(=O)(=O)N1CC(c2nc(-c3ccccc3F)no2)C1 was run?
Its Efficacy is 88%.

What does the source list for CCOc1ccccc1S(=O)(=O)N1CC(c2nc(-c3cccc(Cl)c3)no2)C1?
inhibition (HEK293 [1]): inactive; Efficacy (HEK293 [2]): inactive

Which inhibition (HEK293 [1]) does the source give for CCOc1ccccc1S(=O)(=O)[C@H]1C[C@@H](c2nc(-c3ccc(F)cc3)no2)C1 here?
Its inhibition is “inactive”.

And the Efficacy (HEK293 [2])?
The Efficacy was “inactive”.

For O=S(=O)(c1ccccc1OC1COC1)N1CC(c2nc(-c3ccc(F)cc3)no2)C1, which Efficacy (HEK293 [3]; filed as activator) is on record?
Its Efficacy is 43%.

Which Efficacy (HEK293 [3]) does the source give for CCOc1ccccc1S(=O)(=O)N1CC(c2nc(-c3ccccc3C)no2)C1 here?
The Efficacy was under 10%.

Which results are given for O=S(=O)(c1ccc(C(F)(F)F)cc1)N1CC(c2nc(-c3ccsc3)no2)C1?
inhibition (HEK293 [1]): inactive; Efficacy (HEK293 [2]): inactive

How did the inhibition (HEK293 [1]) turn out when Cc1nnc2c(S(=O)(=O)N3CC(c4nc(-c5ccc(F)cc5)no4)C3)cccn12 was run?
The inhibition was “inactive”.

And the Efficacy (HEK293 [2])?
The Efficacy was “inactive”.

Which Efficacy (HEK293 [2]) does the source give for CCOc1ccccc1S(=O)(=O)[C@H]1C[C@H](c2nc(-c3ccc(F)cc3)no2)C1 here?
The Efficacy was 52%.

CCOc1ccccc1S(=O)(=O)N1CC(c2nc(-c3ccc(C)cc3)no2)C1 was tested. Which inhibition (HEK293 [1]) did it give?
The inhibition was “inactive”.

And the Efficacy (HEK293 [2])?
Its Efficacy is “inactive”.

With CCNc1ccccc1S(=O)(=O)N1CC(c2nc(-c3ccsc3)no2)C1 as the compound, how does the inhibition (HEK293 [1]) read?
The inhibition was “inactive”.

And the Efficacy (HEK293 [2])?
Its Efficacy is “inactive”.

How did the Efficacy (HEK293 [3]; filed as activator) turn out when O=S(=O)(c1cccc(C(F)(F)F)c1)N1CC(c2nc(-c3ccsc3)no2)C1 was run?
The Efficacy was 61%.

O=S(=O)(c1ccc(F)cc1)N1CC(c2nc(-c3ccsc3)no2)C1 was tested. Which inhibition (HEK293 [1]) did it give?
The inhibition was “inactive”.

And the Efficacy (HEK293 [2])?
The Efficacy was “inactive”.

Which inhibition (HEK293 [1]) does the source give for CCCCOc1ccccc1S(=O)(=O)N1CC(c2nc(-c3ccsc3)no2)C1 here?
Its inhibition is “inactive”.

And the Efficacy (HEK293 [2])?
Its Efficacy is “inactive”.

For CCOc1ccccc1S(=O)(=O)N1CC(c2nc(-c3cccc(F)c3)no2)C1, which inhibition (HEK293 [1]) is on record?
The inhibition was “inactive”.

What about the Efficacy (HEK293 [2]) of the same compound?
The Efficacy was “inactive”.

CCOc1ccccc1S(=O)(=O)N1CC(c2cc(-c3ccc(F)cc3)n[nH]2)C1 was tested. Which Efficacy (HEK293 [3]) did it give?
The Efficacy was 24%.

For CCOc1ccccc1S(=O)(=O)N1CC(c2nc(-c3ccccc3OC)no2)C1, which Efficacy (HEK293 [3]) is on record?
The Efficacy was 18%.

For CCOc1ccccc1S(=O)(=O)N1CC(C)(c2nc(-c3ccc(F)cc3)no2)C1, which Efficacy (HEK293 [3]) is on record?
Its Efficacy is 14%.

Which Efficacy (HEK293 [2]) does the source give for O=S(=O)(c1ccccc1N1CCCCC1)N1CC(c2nc(-c3ccc(F)cc3)no2)C1 here?
Its Efficacy is 28%.

Which results are given for CCOc1ccccc1S(=O)(=O)c1ccc(-c2nc(-c3ccc(F)cc3)no2)cc1?
inhibition (HEK293 [1]): inactive; Efficacy (HEK293 [2]): inactive

CCOc1ccccc1S(=O)(=O)N1CC(c2nc(-c3ccccc3Cl)no2)C1 was tested. Which Efficacy (HEK293 [2]) did it give?
The Efficacy was 81%.

For CCOc1ccccc1C(=O)N1CC(c2nc(-c3ccsc3)no2)C1, which Efficacy (HEK293 [3]) is on record?
Its Efficacy is 18%.

For CCOc1ccccc1OC(=O)N1CC(c2nc(-c3ccsc3)no2)C1, which Efficacy (HEK293 [3]; filed as activator) is on record?
Its Efficacy is 50%.

For CCOc1ccccc1S(=O)(=O)N1CC(c2ncc(-c3ccc(F)cc3)o2)C1, which Efficacy (HEK293 [3]) is on record?
Its Efficacy is 37%.

With CCOc1ccccc1S(=O)(=O)N1CC(c2nnc(-c3ccc(F)cc3)[nH]2)C1 as the compound, how does the Efficacy (HEK293 [3]) read?
The Efficacy was 31%.

Which Efficacy (HEK293 [2]) does the source give for O=S(=O)(c1ccccc1N1CCCC1)N1CC(c2nc(-c3ccc(F)cc3)no2)C1 here?
Its Efficacy is 92%.

For O=S(=O)(c1cccn2cnnc12)N1CC(c2nc(-c3ccc(F)cc3)no2)C1, which Efficacy (HEK293 [3]) is on record?
The Efficacy was 14%.

For CCOc1ccccc1S(=O)(=O)N1CC(c2nc(-c3ccco3)no2)C1, which Efficacy (HEK293 [2]) is on record?
Its Efficacy is 44%.

For CCOc1ccccc1S(=O)(=O)N1CC(c2noc(-c3ccc(F)cc3)n2)C1, which Efficacy (HEK293 [2]) is on record?
Its Efficacy is 45%.

With O=S(=O)(c1ccccc1OC1CCCC1)N1CC(c2nc(-c3ccc(F)cc3)no2)C1 as the compound, how does the Efficacy (HEK293 [2]) read?
The Efficacy was 93%.

O=S(=O)(c1cccn2ncnc12)N1CC(c2nc(-c3ccc(F)cc3)no2)C1 was tested. Which Efficacy (HEK293 [3]) did it give?
Its Efficacy is 16%.

CCCc1ccccc1S(=O)(=O)N1CC(c2nc(-c3ccsc3)no2)C1 was tested. Which Efficacy (HEK293 [2]) did it give?
The Efficacy was 79%.

Which Efficacy (HEK293 [3]) does the source give for CCOc1ccccc1NC(=O)N1CC(c2nc(-c3ccsc3)no2)C1 here?
The Efficacy was under 10%.

With Cc1nc2c(S(=O)(=O)N3CC(c4nc(-c5ccc(F)cc5)no4)C3)cccn2n1 as the compound, how does the Efficacy (HEK293 [3]) read?
The Efficacy was 16%.

Which Efficacy (HEK293 [3]) does the source give for CCOc1ccccc1S(=O)(=O)N1CC(c2nc(-c3cccc(OC)c3)no2)C1 here?
Its Efficacy is under 10%.

Which Efficacy (HEK293 [2]) does the source give for CCOc1ccccc1S(=O)(=O)N1CC(c2nc(-c3ccccc3)no2)C1 here?
The Efficacy was 51%.

With Cc1cn2cccc(S(=O)(=O)N3CC(c4nc(-c5ccc(F)cc5)no4)C3)c2n1 as the compound, how does the Efficacy (HEK293 [3]) read?
Its Efficacy is 19%.

CCOc1ccccc1S(=O)(=O)N1CC(F)(c2nc(-c3ccc(F)cc3)no2)C1 was tested. Which Efficacy (HEK293 [2]) did it give?
The Efficacy was 98%.

Which Efficacy (HEK293 [3]; filed as activator) does the source give for CCOc1ccccc1S(=O)(=O)N1CC(c2cn(-c3ccc(F)cc3)nn2)C1 here?
Its Efficacy is 41%.

CCOc1ccccc1CC(=O)N1CC(c2nc(-c3ccsc3)no2)C1 was tested. Which Efficacy (HEK293 [3]) did it give?
Its Efficacy is 37%.

With O=S(=O)(c1cccc(F)c1)N1CC(c2nc(-c3ccsc3)no2)C1 as the compound, how does the Efficacy (HEK293 [3]) read?
The Efficacy was 24%.

Which Efficacy (HEK293 [2]) does the source give for CCOc1ccccc1S(=O)(=O)N1CC(c2nc(-c3ccc(F)cc3)cn2C)C1 here?
The Efficacy was 47%.

How did the Efficacy (HEK293 [3]; filed as activator) turn out when O=S(=O)(c1ccccc1Cl)N1CC(c2nc(-c3ccsc3)no2)C1 was run?
The Efficacy was 47%.

How did the Efficacy (HEK293 [3]) turn out when CCOc1ccccc1CN1CC(c2nc(-c3ccsc3)no2)C1 was run?
The Efficacy was 31%.

Which Efficacy (HEK293 [3]; filed as activator) does the source give for O=S(=O)(c1cccn2ccnc12)N1CC(c2nc(-c3ccc(F)cc3)no2)C1 here?
The Efficacy was 48%.

O=S(=O)(c1ccccc1F)N1CC(c2nc(-c3ccsc3)no2)C1 was tested. Which Efficacy (HEK293 [3]) did it give?
Its Efficacy is 30%.

For CCOc1ccccc1S(=O)(=O)N1CC(c2nc(-c3cccc(C)c3)no2)C1, which Efficacy (HEK293 [2]) is on record?
Its Efficacy is under 10%.
